Assay outcomes (PubChem)
KCNQ1 pot: potentiators or activators of KCNQ1 channel, primary screen, cell-based, thallium flux, high-throughput; CHO-K1 KCNQ1, thallium flux FluxOR fluorescence; stronger effect = higher value; B-score at 10 µM; hit rate 0.35% among 310,000; AID 2648, 2010;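 active = fluorescence ratio B-score, a plate-corrected score, at least three library SD, with initial intensity B-score within 5 SD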
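Material: CHO-K1 cells stably expressing KCNQ1. Medium: assay buffer for compound exposure, DMSO matched across wells. Reagent: K+/Tl+ depolarizing stimulus. Compound dosing: single-concentration screen. Times: 37 °C overnight plating, 90-min dark dye load, 20-min compound pretreatment. Technique: FluxOR Tl+ flux fluorescence.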
KCNK3 block: human KCNK3 channel inhibitors, primary screen, CHO cells, FluxOR thallium flux, B-score; Potassium channel subfamily K member 3 (Homo sapiens), O14649; FluxOR fluorescence; stronger effect = lower value; B-score at 10 µM; hit rate 0.84% among 340,000; AID 602410, 2012;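 active = B-score under library mean minus 4 SD, starting fluorescence ratio at most library mean plus 5 SD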;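 also: more negative B-score means stronger inhibition of thallium flux through KCNK3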
KCNQ1 block: inhibitors of human KCNQ1 channel, primary screen, cell-based, thallium flux, high-throughput | Potassium voltage-gated channel subfamily KQT member 1 (Homo sapiens), P51787 | CHO-K1 KCNQ1, FluxOR thallium flux fluorescence; stronger effect = higher value | B-score at 10 µM | hit rate 1.3% among 310,000 | AID 2642, 2010;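 active = compounds whose thallium flux B-score, printed positive for inhibition, exceeds three library SD while starting fluorescence stays within three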;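 also: channel opened by potassium depolarization with thallium stimulus after 20 min compound exposure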
hERG protect: hERG rescue from dofetilide block, primary screen, cell-based, CHO-hERG, FluxOR thallium flux, dofetilide IC70; Voltage-gated inwardly rectifying potassium channel KCNH2 (Homo sapiens), Q12809; dofetilide IC70 present; activation (rescue from dofetilide block), less the hit threshold, % at 10 µM; hit rate 0.51% among 310,000; AID 1511, 2009;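 active = activation above the mean of controls blocked by dofetilide plus 5 SD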;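 also: thallium influx through hERG after potassium depolarization seen as dye fluorescence rise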
Target sequence (Q12809 whole entry, looked up): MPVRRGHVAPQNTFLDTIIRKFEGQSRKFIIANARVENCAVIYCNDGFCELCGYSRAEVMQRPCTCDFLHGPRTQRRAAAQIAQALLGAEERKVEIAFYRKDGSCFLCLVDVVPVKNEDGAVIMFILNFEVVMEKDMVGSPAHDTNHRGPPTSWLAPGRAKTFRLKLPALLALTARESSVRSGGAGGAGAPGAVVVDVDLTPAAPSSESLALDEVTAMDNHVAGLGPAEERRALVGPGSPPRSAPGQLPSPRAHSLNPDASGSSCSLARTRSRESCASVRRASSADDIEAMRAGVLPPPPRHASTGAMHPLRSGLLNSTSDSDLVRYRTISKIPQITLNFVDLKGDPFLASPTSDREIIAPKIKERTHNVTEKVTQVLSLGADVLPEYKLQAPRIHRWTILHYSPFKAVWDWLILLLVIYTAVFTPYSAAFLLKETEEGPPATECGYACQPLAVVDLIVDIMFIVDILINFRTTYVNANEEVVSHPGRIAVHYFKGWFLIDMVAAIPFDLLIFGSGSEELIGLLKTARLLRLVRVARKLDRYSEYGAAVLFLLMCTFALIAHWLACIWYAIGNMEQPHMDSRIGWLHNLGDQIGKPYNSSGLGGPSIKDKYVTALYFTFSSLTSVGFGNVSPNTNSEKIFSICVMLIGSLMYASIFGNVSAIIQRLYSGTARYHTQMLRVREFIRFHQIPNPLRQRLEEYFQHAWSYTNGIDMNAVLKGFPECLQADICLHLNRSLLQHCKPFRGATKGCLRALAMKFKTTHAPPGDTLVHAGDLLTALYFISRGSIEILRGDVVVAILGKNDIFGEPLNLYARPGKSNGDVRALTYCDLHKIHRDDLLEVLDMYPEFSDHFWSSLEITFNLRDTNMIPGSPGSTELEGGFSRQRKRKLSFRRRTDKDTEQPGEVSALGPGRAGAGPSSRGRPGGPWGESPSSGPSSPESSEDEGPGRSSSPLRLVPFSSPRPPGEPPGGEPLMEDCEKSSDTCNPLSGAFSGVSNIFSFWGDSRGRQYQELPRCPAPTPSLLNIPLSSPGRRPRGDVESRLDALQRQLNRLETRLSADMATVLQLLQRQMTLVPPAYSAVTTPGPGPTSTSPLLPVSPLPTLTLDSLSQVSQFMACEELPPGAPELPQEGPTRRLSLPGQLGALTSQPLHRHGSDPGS
KCNK9 block: KCNK9 potassium channel inhibitors, primary screen, HEK293 cells, thallium flux; FluxOR thallium flux fluorescence; stronger effect = lower value; Potassium channel subfamily K member 9 (Homo sapiens), Q9NPC2; AID 488922, 2010; B-score at 10 µM; hit rate 1.2% among 310,000;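 active = ratio B-score over 3 SD below the library mean, with starting fluorescence within 5 SD of its mean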;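 also: negative B-score means less thallium flux so channel inhibition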
KCNQ1 block val: KCNQ1 potassium channel inhibitors, confirmation, cell-based, Tl flux, duplicate; shares compounds with KCNQ1 block; KCNQ1 cell line, FluxOR thallium flux fluorescence; inhibition, % at 10 µM; hit rate 93% among 1,600;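 active = primary screen active, with duplicate mean exceeding buffer control mean plus 3 SD of buffer wells, cut at about 28% in these data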
CHO KCNQ1 ctr: thallium flux effects in parental CHO cells, counter-screen for KCNQ1 inhibitor project, cell-based, Tl flux. shares compounds with KCNQ1 block. fluorescence ratio (Tl flux) at 10 µM. hit rate 21% among 1,600. parental CHO-K1, FluxOR thallium flux fluorescence ratio; stronger effect = lower value; zero means no signal rise above baseline;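 active = mean of duplicate thallium-flux fluorescence ratios in parental host cells more than 5 SD below the buffer control mean, cut at about 0.38 in these data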;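 also: ratio is peak minus minimum fluorescence divided by baseline fluorescence; actives read low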
KCNQ1 APC inh: KCNQ1 channel inhibitors, confirmation, orthogonal assay, cell-based, automated electrophysiology; hit rate 20% among 490; shares compounds with KCNQ1 block; KCNQ1-CHO cells, automated patch clamp current; calls only at 10 µM;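 active = KCNQ1 current drop exceeding 3 SD of negative control wells, seen in both duplicate runs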;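 also: steady state current during a 2 s step from -80 to +40 mV; negative values mean current inhibition and positive values mean potentiation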
KCNQ2 inh: KCNQ2 channel inhibition, selectivity assay for KCNQ1 inhibitor project, cell-based; shares compounds with KCNQ1 block; KCNQ2 cells, FluxOR thallium flux fluorescence; hit rate 71% among 1,600; inhibition, % at 10 µM;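 active = mean percent inhibition of the KCNQ2 thallium signal more than 5 SD above the buffer-only control wells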;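 also: KCNQ2 expressed in CHO cells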
KCNQ1-KCNE1 inh: KCNQ1/KCNE1 channel inhibition, selectivity assay for KCNQ1 inhibitor project, CHO-K1 cells, thallium flux, FluxOR; AID 652147, 2013; hit rate 77% among 1,600; shares compounds with KCNQ1 block; FluxOR thallium flux fluorescence; inhibition, % at 10 µM;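 active = mean percent inhibition of duplicate wells above the buffer-only control mean plus 3 SD of those controls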
A number is an active result; . = inactive; / = not tested or not shown; + = active, no number. An excerpt weighted towards active compounds, which were near 3.1% of everything screened.

SMILES	KCNQ1 pot	KCNK3 block	KCNQ1 block	hERG protect	KCNK9 block	KCNQ1 block val	CHO KCNQ1 ctr	KCNQ2 inh	KCNQ1-KCNE1 inh	others
Cc1ccc(S(=O)(=O)NC(C(=O)Oc2ccc3ccc(=O)oc3c2)c2ccccc2)cc1 (centres undefined)	.	.	.	.	.	/	/	/	/
CCCCc1ccc(N/C(N)=N/c2nc(C)cc(C)n2)cc1	.	.	11	.	.	96	.	66%	.	KCNQ1 APC inh=+
C=CCNc1sc(C(=O)c2ccccc2)c(N)c1-c1nc2ccccc2s1	.	.	7	.	.	57	.	73%	84%
C=CCn1c(=O)[nH]c2nc3cc(N=CN(C)C)c(C)cc3nc2c1=O	.	.	8	.	.	102	0.28	.	152%
O=S(=O)(c1cccc(NC(=S)Nc2ccc(Br)cc2Cl)c1)N1CCOCC1	.	.	9	.	.	.	.	.	.
Cc1cc(N2CCN(C)CC2)nc2ccc(NC(=O)CCC(=O)NCCc3ccc(Cl)cc3)cc12	.	.	.	.	.	/	/	/	/
COc1cc(-c2nnc(SCC(=O)NC3CCCC3)n2C)cc(OC)c1O	.	.	.	.	.	/	/	/	/
CCCCOCCCNc1ncnc2c1[nH]c1ccccc12	.	.	9	.	.	154	0.36	121%	198%
CCOC(=O)c1c(C)[nH]c(C)c1C(=O)COC(=O)C1CC(=O)N(CCc2ccccc2)C1 (centres undefined)	/	.	/	/	/	/	/	/	/
O=C(OCC(O)C(O)C(O)C(SCc1ccccc1)SCc1ccccc1)c1ccccc1 (centres undefined)	/	.	/	/	/	/	/	/	/
c1ccc(CN2CCN(c3ncnc4c3[nH]c3ccccc34)CC2)cc1	.	.	7	.	.	131.5	.	120.3%	81.5%
COC(=O)c1cc(NC(=S)Nc2cc(Cl)cc(Cl)c2)cc(C(=O)OC)c1	.	.	8	.	.	66	.	59%	.
CCN(CC)c1ccc2nc3ccccc3[n+](CC)c2c1	.	.	.	.	.	/	/	/	/
CC(C)C[C@@H](CNC(=O)OC(C)(C)C)NC(=O)c1nc[nH]c1C(=O)N[C@@H](CC(C)C)C(=O)CNC[C@H](CC(C)C)NC(=O)c1nc[nH]c1C(=O)N[C@@H](Cc1c[nH]c2ccccc12)C(=O)OC(C)(C)C	/	.	/	/	/	/	/	/	/
O=C1C(Cl)=C(N2CCCCCC2)C(=O)N1c1ccc(Br)cc1	.	.	6	.	.	85	.	101%	100%
CCC(Oc1ccccc1)C(=O)Nc1ccccc1OC (centres undefined)	.	.	.	.	.	/	/	/	/
CC1CN(C(=O)c2ccc(OC3CCN(Cc4ccccn4)CC3)cc2)CCN1C (centres undefined)	.	.	.	.	.	/	/	/	/
O=C1CC[C@@H](C(=O)O)N1	/	.	/	/	/	/	/	/	/
COc1ccc(C(=O)c2sc3nc(C)cc(-c4cccs4)c3c2N)cc1	.	.	6	.	.	195	0.26	.	.
O=C(NC(NC1CCS(=O)(=O)C1)C(Cl)(Cl)Cl)c1cccc(Cl)c1 (centres undefined)	.	.	.	.	.	/	/	/	/
O=C1CCCCC1C(Nc1ccc(Br)cc1)c1ccccc1 (centres undefined)	.	.	8	.	-6.6	126	.	89%	172%	KCNQ1 APC inh=+
COc1ccc(NC(=O)Nc2ccc3c(c2)C(=O)N([C@H](C)CO)C[C@H](C)[C@@H](CN(C)C(=O)Nc2c(C)noc2C)O3)cc1	/	.	/	/	/	/	/	/	/
O=C(c1ccc(-c2ccccc2Cl)o1)N1CCC1	/	.	/	/	/	/	/	/	/
O=C(c1cc(-c2cccs2)nn1-c1ccccc1)N1CCN(S(=O)(=O)c2ccccc2)CC1	.	.	7	.	.	60	.	91%	100%
Cc1cc(C(=O)NC2CCCc3c2cnn3-c2cccc(C)c2C)n(C)n1 (centres undefined)	.	.	16	.	.	84	.	60%	46%
SMILES	KCNQ1 pot	KCNK3 block	KCNQ1 block	hERG protect	KCNK9 block	KCNQ1 block val	CHO KCNQ1 ctr	KCNQ2 inh	KCNQ1-KCNE1 inh	others
COCCn1c(SCC(=O)N(C)C2CCS(=O)(=O)C2)nc2ccccc2c1=O (centres undefined)	.	.	.	.	.	/	/	/	/
CCOC(=O)c1ccc(N2CCN(c3ccccc3F)CC2)c(NC(=O)Nc2cccc(OC)c2)c1	.	.	7	.	.	89	.	83%	156%	KCNQ1 APC inh=.
CC(C)NC(=O)c1sc2nc(-c3cccs3)cc(-c3cccs3)c2c1N	.	/	6	.	.	198	0.28	.	.
CCNC(=S)N/N=C1\CCCCc2ccccc21	.	.	.	.	.	/	/	/	/
COC(=O)c1cccc(NC(=S)Nc2ccc(Cl)c(Cl)c2)c1	.	.	8	.	.	168	.	.	.	KCNQ1 APC inh=.
CC(C)NC(=O)c1onc(CSc2cccc3ccccc23)c1C(=O)O	.	.	.	.	.	/	/	/	/
COc1cccc(NC(=O)c2ccc(-c3ccc([N+](=O)[O-])cc3)o2)c1	.	.	.	.	.	/	/	/	/
CCn1cc(S(=O)(=O)Nc2ncccn2)cn1	.	.	.	.	.	/	/	/	/
Fc1ccc(OCc2nc(-c3ccc(Br)o3)no2)c(F)c1	.	.	.	.	.	/	/	/	/
O=C(Nc1ccncc1)Nc1ccc(Cl)cc1	.	.	7	.	.	28	.	.	.
CC1CCCCN1CC(O)COCCC12CC3CC(CC(C3)C1)C2 (centres undefined)	.	.	8	.	.	90	.	71%	64%	KCNQ1 APC inh=+
CSc1c(CC(=O)Nc2ccccc2)n(C)c2ccccc12	.	.	.	.	.	/	/	/	/
FC(F)(F)c1cccc(-c2nc3nc(Cl)c(Cl)nc3[nH]2)c1	.	.	8	.	.	52	.	.	.
Oc1ccccc1Cn1c(-c2ccccc2O)nc2ccccc21	.	.	.	.	.	/	/	/	/
COc1ccc(N=C2NC(=O)S/C2=C\c2ccc(N(C)C)cc2)cc1	.	.	7	.	.	60	0.38	66%	106%
